In ChEMBL document CHEMBL2069193 (Bioorg Med Chem Lett, 2012) one finds IC50 and inhibition data, which are given here for 17 compounds.

In experiment [1] the test system is CHO. As to the kind of experiment: Cytotoxicity against CHO cells. The class given is cell-based. Particulars: Cricetulus griseus.
Experiment [2] has as its system LAD2. Nature of the experiment: Inhibition of human LAD2 cells degranulation preincubated for 30 mins before streptavidin stimulation measured after 30 mins by measuring beta-hexosaminidase activity. Type of experiment: functional, cell-based. The method, boiled down:
(§1)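 LAD2 mast cells sensitized overnight at 37 °C, 5% CO2 with 100 ng/ml biotin-IgE in StemPro-34 growth medium with 2 mM glutamine and 100 ng/ml SCF. They were washed into release buffer, plated at 10,000 cells/well, given drug for 30 min, then 125 ng/ml streptavidin for 30 min. Supernatant and freeze-thaw lysate were incubated 90 min at 37 °C with 1 mM p-nitrophenyl-N-acetyl-D-glucosamide, citrate pH 4.5.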

For experiment [3], the system named is LAD2. Nature of the experiment: Inhibition of human LAD2 cells degranulation at 1 uM preincubated for 30 mins before streptavidin stimulation measured after 30 mins by measuring beta-hexosaminidase activity. The class given is functional. The method, boiled down:
as §1

Experiment [4] deals with Tyrosine-protein kinase HCK (Homo sapiens) (UniProt P08631). As to the kind of experiment: Inhibition of human Hck at 1 uM.
Experiment [5] deals with 3-phosphoinositide-dependent protein kinase 1 (PDPK1) (Homo sapiens) (UniProt O15530). Nature of the experiment: Inhibition of human PDK1 at 1 uM.
Experiment [6] deals with Tyrosine-protein kinase Lck (Homo sapiens) (UniProt P06239). As to the kind of experiment: Inhibition of human Lck at 1 uM.
The target of experiment [7] is Tyrosine-protein kinase receptor UFO (Homo sapiens) (UniProt P30530). Nature of the experiment: Inhibition of human Axl at 1 uM.
In experiment [8] the target is Serine/threonine-protein kinase pim-1 (Homo sapiens) (UniProt P11309). Nature of the experiment: Inhibition of human Pim-1 at 1 uM.
Experiment [9] has as its target Calcium/calmodulin-dependent protein kinase type II subunit delta (Homo sapiens) (UniProt Q13557). Nature of the experiment: Inhibition of human CaMK2delta at 1 uM.
Experiment [10] has as its target Protein kinase C epsilon type (Homo sapiens) (UniProt Q02156). Nature of the experiment: Inhibition of human PKCepsilon at 1 uM.
Experiment [11] addresses Dual specificity mitogen-activated protein kinase kinase 6 (Homo sapiens) (UniProt P52564). As to the kind of experiment: Inhibition of human MKK6 at 1 uM.
The target of experiment [12] is Hepatocyte growth factor receptor (Homo sapiens) (UniProt P08581). Nature of the experiment: Inhibition of human Met at 1 uM.
Experiment [13] deals with Inhibitor of nuclear factor kappa-B kinase subunit beta (Homo sapiens) (UniProt O14920). As to the kind of experiment: Inhibition of human IKKbeta at 1 uM.
Experiment [14] addresses Tyrosine-protein kinase Yes (Homo sapiens) (UniProt P07947). As to the kind of experiment: Inhibition of human Yes at 1 uM.
The target of experiment [15] is Rho-associated protein kinase 2 (Homo sapiens) (UniProt O75116). As to the kind of experiment: Inhibition of human ROCK2 at 1 uM.
For experiment [16], the target named is Casein kinase I isoform delta (Homo sapiens) (UniProt P48730). As to the kind of experiment: Inhibition of human CK1delta at 1 uM.
Experiment [17] deals with Serine/threonine-protein kinase Chk1 (Homo sapiens) (UniProt O14757). As to the kind of experiment: Inhibition of human CHK1 at 1 uM.
Experiment [18] deals with Fibroblast growth factor receptor 3 (Homo sapiens) (UniProt P22607). As to the kind of experiment: Inhibition of human FGFR3 at 1 uM.
Experiment [19] has as its target Macrophage colony-stimulating factor 1 receptor (Homo sapiens) (UniProt P07333). Nature of the experiment: Inhibition of human Fms at 1 uM.
Experiment [20] concerns the target Tyrosine-protein kinase ITK/TSK (Homo sapiens) (UniProt Q08881). Nature of the experiment: Inhibition of human Itk at 1 uM.
For experiment [21], the target named is Protein kinase C beta type (Homo sapiens) (UniProt P05771). Nature of the experiment: Inhibition of human PKCbeta2 at 1 uM.
For experiment [22], the target named is Focal adhesion kinase 1 (Homo sapiens) (UniProt Q05397). Nature of the experiment: Inhibition of human FAK at 1 uM.
Experiment [23] has as its target Ribosomal protein S6 kinase alpha-6 (Homo sapiens) (UniProt Q9UK32). Nature of the experiment: Inhibition of human Rsk4 at 1 uM.
For experiment [24], the target named is Receptor-type tyrosine-protein kinase FLT3 (Homo sapiens) (UniProt P36888). Nature of the experiment: Inhibition of human Flt3 at 1 uM.
The target of experiment [25] is Vascular endothelial growth factor receptor 1 (Homo sapiens) (UniProt P17948). Nature of the experiment: Inhibition of human Flt1 at 1 uM.
The target in experiment [26] is Tyrosine-protein kinase Lyn (Homo sapiens) (UniProt P07948). As to the kind of experiment: Inhibition of human Lyn at 1 uM.
Experiment [27] concerns the target Glycogen synthase kinase-3 alpha (Homo sapiens) (UniProt P49840). As to the kind of experiment: Inhibition of human GSK3alpha at 1 uM.
Experiment [28] concerns the target Aurora kinase A (Homo sapiens) (UniProt O14965). Nature of the experiment: Inhibition of human Aurora-A at 1 uM.
Experiment [29] deals with Tyrosine-protein kinase Fyn (Homo sapiens) (UniProt P06241). Nature of the experiment: Inhibition of human Fyn at 1 uM.
The target in experiment [30] is Protein kinase C gamma type (Homo sapiens) (UniProt P05129). Nature of the experiment: Inhibition of human PKCgamma at 1 uM.
The target in experiment [31] is Proto-oncogene tyrosine-protein kinase receptor Ret (Homo sapiens) (UniProt P07949). As to the kind of experiment: Inhibition of human Ret at 1 uM.
Experiment [32] addresses Tyrosine-protein kinase BTK (Homo sapiens) (UniProt Q06187). As to the kind of experiment: Inhibition of human BTK at 1 uM.
The target in experiment [33] is Protein-tyrosine kinase 2-beta (Homo sapiens) (UniProt Q14289). As to the kind of experiment: Inhibition of human Pyk2 at 1 uM.
Experiment [34] concerns the target Cyclin-dependent kinase 1/cyclin B1 (Homo sapiens) (UniProt P06493+P14635). Nature of the experiment: Inhibition of human CDK1/cyclinB at 1 uM. Type of experiment: protein-complex assay.
Experiment [35] deals with ALK tyrosine kinase receptor (Homo sapiens) (UniProt Q9UM73). As to the kind of experiment: Inhibition of human Alk at 1 uM.
Experiment [36] concerns the target Mitogen-activated protein kinase 10 (Homo sapiens) (UniProt P53779). Nature of the experiment: Inhibition of human JNK3 at 1 uM.
In experiment [37] the target is MAP kinase-activated protein kinase 5 (Homo sapiens) (UniProt Q8IW41). Nature of the experiment: Inhibition of human PRAK at 1 uM.
In experiment [38] the target is Mitogen-activated protein kinase kinase kinase 7 (Homo sapiens) (UniProt O43318). As to the kind of experiment: Inhibition of human TAK1 at 1 uM.
Experiment [39] deals with Glycogen synthase kinase-3 beta (Homo sapiens) (UniProt P49841). As to the kind of experiment: Inhibition of human GSK3beta at 1 uM.
Experiment [40] addresses High affinity nerve growth factor receptor (Homo sapiens) (UniProt P04629). As to the kind of experiment: Inhibition of human TrkA at 1 uM.
Experiment [41] concerns the target Tyrosine-protein kinase Fgr (Homo sapiens) (UniProt P09769). As to the kind of experiment: Inhibition of human Fgr at 1 uM.
Experiment [42] concerns the target Proto-oncogene tyrosine-protein kinase Src (Homo sapiens) (UniProt P12931). As to the kind of experiment: Inhibition of human cSRC at 1 uM.
Experiment [43] addresses Tyrosine-protein kinase ZAP-70 (Homo sapiens) (UniProt P43403). Nature of the experiment: Inhibition of human ZAP70 at 1 uM.

What is called IC50 is the concentration needed to halve the response being measured. Read a low IC50 as higher potency. In general, inhibition refers to the percentage by which the read-out fell short of the control.

Molecules are shown by their SMILES.

Chain of Glycogen synthase kinase-3 beta (Homo sapiens) (P49841 whole entry, looked up): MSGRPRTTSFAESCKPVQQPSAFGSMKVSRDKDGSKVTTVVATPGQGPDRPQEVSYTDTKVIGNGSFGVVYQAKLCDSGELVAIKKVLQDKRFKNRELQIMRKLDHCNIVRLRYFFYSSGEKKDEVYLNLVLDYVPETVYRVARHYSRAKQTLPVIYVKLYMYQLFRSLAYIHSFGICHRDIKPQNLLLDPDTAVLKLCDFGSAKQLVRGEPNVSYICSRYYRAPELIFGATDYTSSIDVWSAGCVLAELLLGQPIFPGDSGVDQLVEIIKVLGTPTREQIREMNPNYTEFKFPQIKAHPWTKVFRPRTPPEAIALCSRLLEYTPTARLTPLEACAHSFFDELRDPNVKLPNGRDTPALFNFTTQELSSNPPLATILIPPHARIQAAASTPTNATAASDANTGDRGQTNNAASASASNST
Chain of Calcium/calmodulin-dependent protein kinase type II subunit delta (Homo sapiens) (Q13557 whole entry): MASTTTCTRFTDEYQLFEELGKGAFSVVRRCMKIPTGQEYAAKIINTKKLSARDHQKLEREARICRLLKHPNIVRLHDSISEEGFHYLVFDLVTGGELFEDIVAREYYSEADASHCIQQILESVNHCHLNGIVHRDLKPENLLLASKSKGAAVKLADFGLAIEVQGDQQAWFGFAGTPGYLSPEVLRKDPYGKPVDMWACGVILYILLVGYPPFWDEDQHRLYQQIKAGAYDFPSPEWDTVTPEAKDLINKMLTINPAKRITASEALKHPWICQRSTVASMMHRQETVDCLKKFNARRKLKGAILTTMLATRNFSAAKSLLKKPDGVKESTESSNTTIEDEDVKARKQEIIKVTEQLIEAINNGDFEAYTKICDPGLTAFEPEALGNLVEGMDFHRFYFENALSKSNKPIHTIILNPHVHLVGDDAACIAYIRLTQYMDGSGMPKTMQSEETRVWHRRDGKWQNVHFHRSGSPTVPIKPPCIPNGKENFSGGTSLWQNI
Chain of Glycogen synthase kinase-3 alpha (Homo sapiens) (P49840 2-483 limits assumed): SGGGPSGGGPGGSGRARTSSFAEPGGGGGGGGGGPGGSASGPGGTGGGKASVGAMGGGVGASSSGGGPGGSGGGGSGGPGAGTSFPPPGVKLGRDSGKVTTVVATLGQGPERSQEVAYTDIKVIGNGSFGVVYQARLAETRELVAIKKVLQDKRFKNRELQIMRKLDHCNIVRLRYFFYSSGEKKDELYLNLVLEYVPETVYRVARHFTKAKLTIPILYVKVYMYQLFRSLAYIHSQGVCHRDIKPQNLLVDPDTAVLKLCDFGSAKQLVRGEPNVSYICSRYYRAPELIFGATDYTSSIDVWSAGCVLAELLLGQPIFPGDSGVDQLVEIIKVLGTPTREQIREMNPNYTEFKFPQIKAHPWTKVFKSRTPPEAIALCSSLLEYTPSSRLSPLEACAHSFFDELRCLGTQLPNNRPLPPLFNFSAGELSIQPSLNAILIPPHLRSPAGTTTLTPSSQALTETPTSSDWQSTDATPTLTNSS
Chain of Ribosomal protein S6 kinase alpha-6 (Homo sapiens) (Q9UK32 whole entry, looked up): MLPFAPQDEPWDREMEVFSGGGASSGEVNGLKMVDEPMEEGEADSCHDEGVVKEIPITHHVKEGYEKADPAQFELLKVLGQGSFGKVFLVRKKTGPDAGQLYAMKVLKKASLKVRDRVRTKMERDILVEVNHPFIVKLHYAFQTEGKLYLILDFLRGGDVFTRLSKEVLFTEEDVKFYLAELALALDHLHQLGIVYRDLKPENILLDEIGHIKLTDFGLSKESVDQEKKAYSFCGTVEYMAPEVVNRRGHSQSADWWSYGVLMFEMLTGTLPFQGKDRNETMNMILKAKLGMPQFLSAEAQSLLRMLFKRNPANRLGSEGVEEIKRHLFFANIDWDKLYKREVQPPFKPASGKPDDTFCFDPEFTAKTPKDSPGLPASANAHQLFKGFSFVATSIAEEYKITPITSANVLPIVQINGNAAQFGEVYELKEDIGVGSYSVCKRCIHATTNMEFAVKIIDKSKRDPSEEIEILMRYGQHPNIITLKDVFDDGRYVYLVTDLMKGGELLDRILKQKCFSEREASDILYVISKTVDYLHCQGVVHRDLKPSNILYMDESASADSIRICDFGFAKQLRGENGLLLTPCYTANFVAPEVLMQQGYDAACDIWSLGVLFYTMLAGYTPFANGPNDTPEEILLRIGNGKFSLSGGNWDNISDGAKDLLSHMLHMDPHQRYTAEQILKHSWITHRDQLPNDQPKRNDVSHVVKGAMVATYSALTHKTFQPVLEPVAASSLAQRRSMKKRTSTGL
Chain of Cyclin-dependent kinase 1/cyclin B1 (Homo sapiens) (P06493 whole entry, looked up): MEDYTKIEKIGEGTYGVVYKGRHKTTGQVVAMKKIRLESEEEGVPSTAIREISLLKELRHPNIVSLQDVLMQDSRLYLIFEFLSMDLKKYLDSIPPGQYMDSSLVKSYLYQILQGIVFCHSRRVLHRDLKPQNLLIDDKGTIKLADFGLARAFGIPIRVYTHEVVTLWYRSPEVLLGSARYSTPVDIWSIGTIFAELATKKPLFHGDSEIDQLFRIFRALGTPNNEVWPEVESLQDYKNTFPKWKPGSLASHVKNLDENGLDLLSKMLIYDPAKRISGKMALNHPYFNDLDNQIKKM
Chain of Cyclin-dependent kinase 1/cyclin B1 (Homo sapiens) (P14635 whole entry, looked up): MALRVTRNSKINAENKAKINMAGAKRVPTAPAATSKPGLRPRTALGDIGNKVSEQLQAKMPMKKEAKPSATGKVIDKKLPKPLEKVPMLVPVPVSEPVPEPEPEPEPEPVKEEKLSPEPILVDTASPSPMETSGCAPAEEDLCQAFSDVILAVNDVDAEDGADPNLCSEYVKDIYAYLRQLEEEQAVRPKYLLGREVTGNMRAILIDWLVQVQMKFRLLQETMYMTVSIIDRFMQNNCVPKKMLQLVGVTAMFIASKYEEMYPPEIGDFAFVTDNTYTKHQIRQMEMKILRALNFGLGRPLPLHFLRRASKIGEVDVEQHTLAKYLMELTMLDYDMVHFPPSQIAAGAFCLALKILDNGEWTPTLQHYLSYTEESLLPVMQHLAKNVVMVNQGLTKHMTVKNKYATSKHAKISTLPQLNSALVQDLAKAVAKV
Chain of Serine/threonine-protein kinase pim-1 (Homo sapiens) (P11309 whole entry, looked up): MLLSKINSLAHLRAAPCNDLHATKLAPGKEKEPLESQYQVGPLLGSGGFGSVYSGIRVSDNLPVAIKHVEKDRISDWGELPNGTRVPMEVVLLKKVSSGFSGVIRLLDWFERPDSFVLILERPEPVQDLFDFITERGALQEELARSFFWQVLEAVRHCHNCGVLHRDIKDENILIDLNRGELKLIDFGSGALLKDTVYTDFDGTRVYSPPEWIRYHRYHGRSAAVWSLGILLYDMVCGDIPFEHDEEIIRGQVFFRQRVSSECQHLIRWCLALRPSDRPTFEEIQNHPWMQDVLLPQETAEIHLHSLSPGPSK
Chain of Vascular endothelial growth factor receptor 1 (Homo sapiens) (P17948 whole entry): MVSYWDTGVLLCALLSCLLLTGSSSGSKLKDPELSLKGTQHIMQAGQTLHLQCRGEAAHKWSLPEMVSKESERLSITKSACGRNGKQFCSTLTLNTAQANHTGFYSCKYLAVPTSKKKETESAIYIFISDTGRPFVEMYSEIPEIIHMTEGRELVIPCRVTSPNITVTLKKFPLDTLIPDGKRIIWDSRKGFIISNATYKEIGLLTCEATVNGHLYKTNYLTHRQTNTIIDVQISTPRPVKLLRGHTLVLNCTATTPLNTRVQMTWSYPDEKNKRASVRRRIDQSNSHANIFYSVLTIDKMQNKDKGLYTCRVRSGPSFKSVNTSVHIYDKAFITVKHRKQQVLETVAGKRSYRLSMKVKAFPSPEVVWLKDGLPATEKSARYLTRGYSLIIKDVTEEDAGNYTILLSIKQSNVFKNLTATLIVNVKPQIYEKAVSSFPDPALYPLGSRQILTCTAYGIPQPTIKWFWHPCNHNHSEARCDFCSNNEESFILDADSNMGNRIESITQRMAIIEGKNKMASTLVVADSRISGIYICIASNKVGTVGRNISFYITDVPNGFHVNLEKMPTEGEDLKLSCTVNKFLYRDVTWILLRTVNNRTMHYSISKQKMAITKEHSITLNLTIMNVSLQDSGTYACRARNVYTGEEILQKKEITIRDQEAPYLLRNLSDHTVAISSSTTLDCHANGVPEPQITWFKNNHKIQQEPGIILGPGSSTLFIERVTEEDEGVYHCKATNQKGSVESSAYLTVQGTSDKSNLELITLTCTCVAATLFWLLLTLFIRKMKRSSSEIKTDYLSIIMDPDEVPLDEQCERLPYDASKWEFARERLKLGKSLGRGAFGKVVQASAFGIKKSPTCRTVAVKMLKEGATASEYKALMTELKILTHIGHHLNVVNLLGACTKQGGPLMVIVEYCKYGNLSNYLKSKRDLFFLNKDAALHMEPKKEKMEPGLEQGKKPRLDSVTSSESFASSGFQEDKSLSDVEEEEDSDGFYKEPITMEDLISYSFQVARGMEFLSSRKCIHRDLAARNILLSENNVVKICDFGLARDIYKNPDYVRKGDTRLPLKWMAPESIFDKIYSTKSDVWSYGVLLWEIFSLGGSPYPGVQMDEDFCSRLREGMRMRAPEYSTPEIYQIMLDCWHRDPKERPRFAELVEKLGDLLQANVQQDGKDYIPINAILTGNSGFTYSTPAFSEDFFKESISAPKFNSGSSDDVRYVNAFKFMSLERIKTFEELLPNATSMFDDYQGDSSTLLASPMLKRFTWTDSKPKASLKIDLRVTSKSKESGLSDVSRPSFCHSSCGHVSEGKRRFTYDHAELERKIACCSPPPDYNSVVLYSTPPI
Chain of Casein kinase I isoform delta (Homo sapiens) (P48730 whole entry, looked up, canonical isoform): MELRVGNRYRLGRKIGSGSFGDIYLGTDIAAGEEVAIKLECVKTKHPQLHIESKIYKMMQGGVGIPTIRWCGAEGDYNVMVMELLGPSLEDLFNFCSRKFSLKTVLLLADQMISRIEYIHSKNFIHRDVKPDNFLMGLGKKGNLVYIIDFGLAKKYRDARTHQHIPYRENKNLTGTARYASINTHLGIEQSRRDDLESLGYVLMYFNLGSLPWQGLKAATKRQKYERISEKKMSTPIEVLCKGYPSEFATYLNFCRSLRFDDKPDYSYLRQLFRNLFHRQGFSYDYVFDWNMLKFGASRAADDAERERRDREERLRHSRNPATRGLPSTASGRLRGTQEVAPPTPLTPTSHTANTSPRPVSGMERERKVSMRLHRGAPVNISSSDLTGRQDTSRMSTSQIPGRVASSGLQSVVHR

`c1cc(-c2cccc(Nc3cnccn3)n2)cc(N2CCNCC2)c1` had an IC50 in [1] greater than 15000 nM.
On the same count and under the same terms, the value for `FC(F)(F)c1ccnc(Nc2cccc(-c3cccc(N4CCNCC4)c3)n2)c1` was 1000 nM.
Consider `Cc1cc(C(=O)Nc2cc(Nc3cnccn3)nc(-c3ccnc(N4CCNCC4)c3)c2)n(C)n1`, for which the IC50 in experiment [2] is 169 nM; in [1] it was greater than 20000 nM.
Turning to `O=C(Nc1cc(Nc2cnccn2)nc(-c2ccnc(N3CCNCC3)c2)c1)c1ccc(C(=O)O)nc1`, the values for the IC50 in experiment [2] and in experiment [1] were 204 nM and greater than 20000 nM, respectively.
For `CC(=O)N1CCC(C(=O)Nc2cc(Nc3cnccn3)nc(-c3ccnc(N4CCNCC4)c3)c2)CC1`, in that order: 1000 nM and greater than 20000 nM.
Consider `O=C(O)c1ccc(C(=O)Nc2cc(Nc3cnccn3)nc(-c3ccnc(N4CCNCC4)c3)c2)cc1`, for which the IC50 in experiment [2] was 140 nM; in experiment [1] it was greater than 20000 nM.
Regarding `O=C(Nc1cc(Nc2cnccn2)nc(-c2ccnc(N3CCNCC3)c2)c1)c1cccnc1`, the IC50 was 122 nM in experiment [2] and greater than 20000 nM in experiment [1].
`FC(F)(F)c1ccnc(Nc2cccc(-c3ccnc(N4CCNCC4)c3)n2)c1` came in with a half-inhibitory concentration (IC50) in experiment [1] of 1000 nM.
On to `Oc1ccc(CNc2cc(Nc3cnccn3)nc(-c3ccnc(N4CCNCC4)c3)c2)cc1`, for which the IC50 in experiment [2] was 585 nM; in [1] it was greater than 20000 nM.
In experiment [1], `Cc1ccnc(Nc2cccc(-c3ccnc(N4CCNCC4)c3)n2)c1` registered an IC50 of 1000 nM.
Take `CNc1cc(Nc2cnccn2)nc(-c2ccnc(N3CCNCC3)c2)c1`: the IC50 in experiment [2] is 188 nM; in [1], greater than 20000 nM.
As to `c1cc(Nc2cnccn2)nc(-c2ccnc(N3CCNCC3)c2)c1`, the IC50 in experiment [1] is greater than 15000 nM.
Turning to `O=C(Nc1cc(Nc2cnccn2)nc(-c2ccnc(N3CCNCC3)c2)c1)c1cncnc1`, the results for the IC50 in [2] and in experiment [1] were 331 nM and greater than 20000 nM, respectively.
The like results for `O=C(Nc1cc(Nc2cnccn2)nc(-c2ccnc(N3CCNCC3)c2)c1)c1ccccc1` were, in that order, 362 nM and greater than 20000 nM.
Consider `O=C(Cc1cccnc1)Nc1cc(Nc2cnccn2)nc(-c2ccnc(N3CCNCC3)c2)c1`, for which the IC50 is 352 nM in [2] and greater than 20000 nM in [1].
With `O=C(Nc1cc(Nc2cnccn2)nc(-c2ccnc(N3CCNCC3)c2)c1)C1CCNCC1`, in [3], the inhibition at 1 µM worked out at 14%. Moreover, the IC50 in [1] is greater than 20000 nM.
Regarding `Nc1cc(Nc2cnccn2)nc(-c2ccnc(N3CCNCC3)c2)c1`, the inhibition in [4] was greater than 50%; in experiment [5] it was less than 50%; in [6], greater than 50%; in [7] it was less than 50%; in [8] it was less than 50%; in [9], less than 50%. Besides, the inhibition in experiment [10] was less than 50%; in experiment [11] it was less than 50%; in experiment [12], less than 50%; in experiment [13], less than 50%; in [14] it was greater than 50%; in experiment [15] it was less than 50%. Moreover, the inhibition in experiment [16] is less than 50%; in experiment [17], less than 50%; in experiment [18], less than 50%; in experiment [19], less than 50%; in experiment [20], greater than 50%; in experiment [21] it was less than 50%. Besides, the inhibition in [22] is less than 50%; in [23], less than 50%; in experiment [24] it was greater than 50%; in [25], less than 50%; in experiment [26], greater than 50%; in experiment [27] it was greater than 50%. Besides, the inhibition is less than 50% in [28]; less than 50% in experiment [29]; less than 50% in experiment [30]; greater than 50% in experiment [31]; greater than 50% in experiment [32]; less than 50% in experiment [33]. Also, the inhibition in experiment [34], in experiment [35], in experiment [36], in [37], in experiment [38] and in [39] was less than 50% in each case. Besides, the inhibition in [40] was less than 50%; in experiment [41], greater than 50%; in experiment [42], greater than 50%; in experiment [43], less than 50%. Further, the IC50 is 118 nM in experiment [2] and greater than 20000 nM in experiment [1].
